Measurements: ChEMBL document CHEMBL1158762, “Antineoplastic agents. 534. isolation and structure of sansevistatins 1 and 2 from the African Sansevieria ehrenbergii” (2005)
In brackets after ≈: the same amount, converted by molar mass. Activity calls are given as the source filed them. No cut-off for these calls is given here.

Assays:
BXPC-3 = test: Growth inhibition of humanBxPC3 cells after 48 hrs; format: functional; conditions: Homo sapiens, BXPC-3, 48 h
How it was run: (§1)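 NCI sulforhodamine B assay. Cells in RPMI1640 with 5% fetal bovine serum were seeded and incubated 24 h, then exposed to serial dilutions for 48 h. Plates were TCA-fixed, SRB-stained and read for optical density. GI50 is the concentration giving 50% reduction in net protein increase, calculated from OD data.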

SF-268 = test: Growth inhibition of human SF268 cells after 48 hrs; format: functional; conditions: SF-268, 48 h; how it was run: as §1
Escherichia coli = test: Antimicrobial activity against Escherichia coli at 64 ug/mL by broth micro dilution assay; format: functional, organism-based
[1] = system: Stenotrophomonas maltophilia; test: Antimicrobial activity against Stenotrophomonas maltophilia at 64 ug/mL by broth micro dilution assay; format: functional, organism-based
KM-20L2 = test: Growth inhibition of human KM20L2 cells after 48 hrs; format: functional; conditions: KM-20L2, 48 h; how it was run: as §1
Enterobacter cloacae = test: Antimicrobial activity against Enterobacter cloacae at 64 ug/mL by broth micro dilution assay; format: functional, organism-based
Candida albicans [2] = test: Antimicrobial activity against Candida albicans ATCC 90028 at 64 ug/mL by broth micro dilution assay; format: functional, organism-based
MCF7 = test: Growth inhibition of human MCF7 cells after 48 hrs; format: functional; conditions: MCF7, 48 h; how it was run: as §1
NCI-H460 = test: Growth inhibition of human NCI-H460 cells after 48 hrs; format: functional; conditions: NCI-H460, 48 h; how it was run: as §1
DU-145 = test: Growth inhibition of human DU145 cells after 48 hrs; format: functional; conditions: DU-145, 48 h; how it was run: as §1
Staphylococcus aureus = test: Antimicrobial activity against Staphylococcus aureus at 64 ug/mL by broth micro dilution assay; format: functional, organism-based
Micrococcus luteus [3] = test: Antimicrobial activity against Micrococcus luteus presque Isle 456 by broth micro dilution assay; format: functional
How it was run: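 NCCLS broth microdilution. Compounds reconstituted in a small volume of sterile DMSO and diluted in the appropriate medium immediately before testing. MIC read as the lowest concentration giving no visible growth (optically clear). Assays repeated on separate days.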

Cryptococcus neoformans [4] = test: Antimicrobial activity against Cryptococcus neoformans ATCC 90112 at 64 ug/mL by broth micro dilution assay; format: functional, organism-based
Streptococcus pneumoniae [5] = test: Antimicrobial activity against Streptococcus pneumoniae ATCC 6303 at 64 ug/mL by broth micro dilution assay; format: functional, organism-based
P388 = test: Growth inhibition of mouse P388 cells after 48 hrs; format: functional; conditions: P388, 48 h, read-out: ED50 (the source's name)
How it was run: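 Murine P388 leukemia cells were preincubated 24 h in Fisher medium with 10% horse serum, then exposed to serial compound dilutions for 48 h. Cells were counted on an electronic particle counter, and ED50 for growth inhibition was calculated from the counts.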

Enterococcus faecalis = test: Antimicrobial activity against Enterococcus faecalis at 64 ug/mL by broth micro dilution assay; format: functional, organism-based
Neisseria gonorrhoeae = test: Antimicrobial activity against Neisseria gonorrhoeae at 64 ug/mL by broth micro dilution assay; format: functional, organism-based
Streptococcus pneumoniae [6] = test: Antimicrobial activity against Streptococcus pneumoniae ATCC 6303 by broth micro dilution assay; format: functional
Cryptococcus neoformans [7] = test: Antimicrobial activity against Cryptococcus neoformans ATCC 90112 by broth micro dilution assay; format: functional
Micrococcus luteus [8] = test: Antimicrobial activity against Micrococcus luteus presque Isle 456 at 64 ug/mL by broth micro dilution assay; format: functional, organism-based
Candida albicans [9] = test: Antimicrobial activity against Candida albicans ATCC 90028 by broth micro dilution assay; format: functional

Structure (SMILES)	GI50 (BXPC-3) [µg/mL]	GI50 (SF-268) [µg/mL]	Activity (Escherichia coli)	Activity [1]	GI50 (KM-20L2) [µg/mL]	Activity (Enterobacter cloacae)	GI50 (MCF7) [µg/mL]	GI50 (NCI-H460) [µg/mL]	GI50 (DU-145) [µg/mL]	Activity (Staphylococcus aureus)	Activity (Streptococcus pneumoniae [5])	EC50 (P388) [µg/mL]	Activity (Enterococcus faecalis)	Activity (Neisseria gonorrhoeae)	MIC (Streptococcus pneumoniae [6]) [µg/mL]	MIC (Cryptococcus neoformans [7]) [µg/mL]	Activity (Micrococcus luteus [8])	MIC (Candida albicans [9]) [µg/mL]	further results
C[C@@H]1CC[C@@]2(OC1)O[C@H]1C[C@H]3[C@@H]4CC=C5C[C@@H](O)CC[C@]5(C)[C@H]4CC[C@]3(C)[C@H]1[C@@H]2C [DISOGENIN]	> 10	> 10	inactive	inactive	> 10	inactive	> 10	> 10	8.5 (≈ 20.5 µM)	inactive	inactive	4.3 (≈ 10.4 µM)	inactive	inactive	–	–	–	–	Activity (Candida albicans [2]): inactive; MIC (Micrococcus luteus [3]): 32 µg/mL (≈ 77.2 µM); Activity (Cryptococcus neoformans [4]): inactive
C[C@@H]1CC[C@@]2(OC1)O[C@H]1C[C@H]3[C@@H]4CC=C5C[C@@H](O[C@@H]6O[C@H](CO)[C@@H](O[C@@H]7OC[C@H](O)[C@H](O)[C@H]7O)[C@H](O)[C@H]6O[C@@H]6O[C@@H](C)[C@H](O)[C@@H](O)[C@H]6O)CC[C@]5(C)[C@H]4CC[C@]3(C)[C@H]1[C@@H]2C [SANSEVISTATIN 2]	0.93 (≈ 1.09 µM)	0.68 (≈ 0.795 µM)	inactive	inactive	0.22 (≈ 0.257 µM)	inactive	0.62 (≈ 0.725 µM)	0.26 (≈ 0.304 µM)	0.42 (≈ 0.491 µM)	inactive	–	1.7 (≈ 1.99 µM)	inactive	inactive	32 (≈ 37.4 µM)	1 (≈ 1.17 µM)	inactive	–	Activity (Candida albicans [2]): inactive
C[C@@H]1CC[C@@]2(OC1)O[C@H]1C[C@H]3[C@@H]4CC=C5C[C@@H](O[C@@H]6O[C@H](CO)[C@@H](O[C@@H]7O[C@@H](C)[C@H](O)[C@@H](O)[C@H]7O)[C@H](O)[C@H]6O[C@@H]6O[C@@H](C)[C@H](O)[C@@H](O)[C@H]6O)CC[C@]5(C)[C@H]4CC[C@]3(C)[C@H]1[C@@H]2C [DIOSCIN]	1.1 (≈ 1.27 µM)	1.2 (≈ 1.38 µM)	inactive	inactive	1.6 (≈ 1.84 µM)	inactive	1.6 (≈ 1.84 µM)	1.6 (≈ 1.84 µM)	1.6 (≈ 1.84 µM)	inactive	–	1.5 (≈ 1.73 µM)	inactive	inactive	32 (≈ 36.8 µM)	1 (≈ 1.15 µM)	–	2 (≈ 2.3 µM)	MIC (Micrococcus luteus [3]): 4 µg/mL (≈ 4.6 µM)
C=C1CC[C@@]2(OC1)O[C@H]1C[C@H]3[C@@H]4CC=C5C[C@@H](O[C@@H]6O[C@H](CO)[C@@H](O[C@@H]7O[C@@H](C)[C@H](O)[C@@H](O)[C@H]7O)[C@H](O)[C@H]6O[C@@H]6O[C@@H](C)[C@H](O)[C@@H](O)[C@H]6O)CC[C@]5(C)[C@H]4CC[C@]3(C)[C@H]1[C@@H]2C [SANSEVISTATIN 1]	1.1 (≈ 1.27 µM)	1.3 (≈ 1.5 µM)	inactive	inactive	0.47 (≈ 0.542 µM)	inactive	1.1 (≈ 1.27 µM)	0.43 (≈ 0.496 µM)	1 (≈ 1.15 µM)	inactive	inactive	1.6 (≈ 1.85 µM)	inactive	inactive	–	1 (≈ 1.15 µM)	inactive	2 (≈ 2.31 µM)	–
C[C@@H]1CC[C@@]2(OC1)O[C@H]1C[C@H]3[C@@H]4[C@H](O)C=C5C[C@@H](O[C@@H]6O[C@H](CO)[C@@H](O)[C@H](O)[C@H]6O[C@@H]6O[C@@H](C)[C@H](O)[C@@H](O)[C@H]6O)CC[C@]5(C)[C@H]4CC[C@]3(C)[C@H]1[C@@H]2C [SANSEVIERIN A]	> 10	> 10	inactive	inactive	> 10	inactive	> 10	> 10	> 10	inactive	inactive	> 10	inactive	inactive	–	64 (≈ 86.6 µM)	inactive	64 (≈ 86.6 µM)	–
C[C@@H]1CC[C@@]2(OC1)O[C@H]1C[C@H]3[C@@H]4CC=C5C[C@@H](O[C@@H]6O[C@H](CO)[C@@H](O)[C@H](O)[C@H]6O[C@@H]6O[C@@H](C)[C@H](O)[C@@H](O)[C@H]6O)CC[C@]5(C)[C@H]4CC[C@]3(C)[C@H]1[C@@H]2C [OPHIOPOGONIN C]	1.8 (≈ 2.49 µM)	1.8 (≈ 2.49 µM)	inactive	inactive	1.7 (≈ 2.35 µM)	inactive	2 (≈ 2.77 µM)	1.8 (≈ 2.49 µM)	1.6 (≈ 2.21 µM)	inactive	–	1.5 (≈ 2.07 µM)	inactive	inactive	16 (≈ 22.1 µM)	1 (≈ 1.38 µM)	inactive	2 (≈ 2.77 µM)	–
C[C@@H]1CC[C@@]2(OC1)O[C@H]1C[C@H]3[C@@H]4CC=C5C[C@@H](O[C@@H]6O[C@H](CO)[C@@H](O[C@@H]7OC[C@@H](O)[C@H](O)[C@H]7O)[C@H](O)[C@H]6O[C@@H]6O[C@@H](C)[C@H](O)[C@@H](O)[C@H]6O)CC[C@]5(C)[C@H]4CC[C@]3(C)[C@H]1[C@@H]2C	1.7 (≈ 1.99 µM)	1.3 (≈ 1.52 µM)	inactive	inactive	0.5 (≈ 0.585 µM)	inactive	1.4 (≈ 1.64 µM)	1.2 (≈ 1.4 µM)	1.1 (≈ 1.29 µM)	inactive	inactive	2.6 (≈ 3.04 µM)	inactive	inactive	–	2 (≈ 2.34 µM)	inactive	4 (≈ 4.68 µM)	–
